Test results taken from article PMC6612960 (Drug Design, Development and Therapy, 2019).

What was measured:
K562/MDR cells [1] = assay: LDH release, K562/MDR; assay type: cell-based, human; conditions: CM4 treatment (3, 9, 30 μM)
How it was run: (§1)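 Cells (1×10^5/mL) in RPMI 1640 held 4 h at 37°C, then exposed to peptide at 3, 9 or 30 μM for varying times. PBS and 2% Triton X-100 controls. Cell-free supernatant mixed with tetrazolium salt reagent; formazan read at 490 nm. Leakage % = [(A−C)/(P−C)]×100 (C = PBS, P = Triton). Mean±SEM of four independent experiments.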

Jurkat cells [2] = assay: LDH release, Jurkat; assay type: cell-based, human; conditions: CM4 treatment (3, 9, 30 μM)
How it was run: as §1

[3] = tested on: leukemia cells (K562, THP-1, and U937 cells); conditions: read-out: IC50, anticancer activity in leukemia cells; cited from earlier work
non-cancer cells = conditions: even at 120 μM; cited from earlier work
K562/MDR cells [4] = assay: MTT assay, K562/MDR cells; assay type: cell-based, human; conditions: K562/MDR vs K562
[5] = tested on: Peripheral blood mononuclear cells (PBMCs); assay: Trypan Blue dye exclusion, PBMCs; assay type: cell-based; conditions: 2 μM, 24 hours, mouse PBMCs
How it was run: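 PBMCs from mouse blood isolated by Ficoll density gradient and seeded at 5×10^5 cells/well in 12-well plates in RPMI 1640 with 10% FBS. Treated with test compound (2, 4, 10 μM), PBS or melittin at 37°C for 24 h. Stained with 0.4% Trypan Blue for 5 min, washed three times in PBS and viewed by fluorescence microscopy.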

HEK293 cells = assay: Peptide binding assay; assay type: cell-based, human; conditions: HEK293, 30 minutes, 37°C, flow cytometry
How it was run: (§2)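 Cells (human lines or mouse erythrocytes) resuspended in PBS at 1×10^6/ml and exposed to FITC-labelled peptide at 37°C for 30 min in the dark. Washed in PBS and read by flow cytometry as mean fluorescence of 10,000 cells. Mean±SEM of three independent experiments.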

erythrocytes = assay: Peptide binding assay; assay type: cell-based; conditions: mouse erythrocytes, 30 minutes, 37°C, flow cytometry
How it was run: as §2

K562/MDR cells [6] = assay: Confocal laser scanning microscopy, K562/MDR; assay type: cell-based, human; conditions: incubation 30 minutes
How it was run: (§3)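 Cells exposed to FITC-labelled peptide for 30 min in the dark, harvested, rinsed three times in PBS and imaged at once by CLSM (488 nm argon excitation for FITC). For mitochondrial co-localisation, cells were then given 30 nM rhodamine 123 for 30 min in the dark, washed and imaged with 488 nm (FITC) and 525 nm (rhodamine 123) laser lines.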

Jurkat cells [7] = assay: Confocal laser scanning microscopy, Jurkat; assay type: cell-based, human; conditions: incubation 30 minutes
How it was run: as §3

In the case of “GRWKIFKKIEKVGQNIRDGIVKAGPAVAVVGQAATI-NH2 [CM4]”, the LDH release (K562/MDR cells [1]) is given as “Virtually no LDH was released”, the LDH release (Jurkat cells [2]) is given as “Virtually no LDH was released” and the IC50 [3] is given as 20 to 40 µM. For the same compound, the “cytotoxicity towards non-cancer cells” value (non-cancer cells) was “no cytotoxicity”.

For COc1cccc2c1C(=O)c1c(O)c3c(c(O)c1C2=O)C[C@@](O)(C(=O)CO)C[C@@H]3O[C@H]1C[C@H](N)[C@H](O)[C@H](C)O1 [doxorubicin], the “resistance of K562/MDR compared with K562 cells” value (K562/MDR cells [4]) was “a certain resistence”.

For CC[C@H](C)[C@H](NC(=O)CN)C(=O)NCC(=O)N[C@@H](C)C(=O)N[C@H](C(=O)N[C@@H](CC(C)C)C(=O)N[C@@H](CCCCN)C(=O)N[C@H](C(=O)N[C@@H](CC(C)C)C(=O)N[C@H](C(=O)N[C@H](C(=O)NCC(=O)N[C@@H](CC(C)C)C(=O)N1CCC[C@H]1C(=O)N[C@@H](C)C(=O)N[C@@H](CC(C)C)C(=O)N[C@H](C(=O)N[C@@H](CO)C(=O)N[C@@H](Cc1c[nH]c2ccccc12)C(=O)N[C@H](C(=O)N[C@@H](CCCCN)C(=O)N[C@@H](CCCNC(=N)N)C(=O)N[C@@H](CCCCN)C(=O)N[C@@H](CCCNC(=N)N)C(=O)N[C@@H](CCC(N)=O)C(=O)N[C@@H](CCC(N)=O)C(N)=O)[C@@H](C)CC)[C@@H](C)CC)[C@@H](C)O)[C@@H](C)O)C(C)C)C(C)C [melittin], the “cytotoxicity of PBMCs” value [5] was 100%.

With “FITC-myristoyl-CM4: fluorescein isothiocyanate labeled myristoyl-CM4 (GRWKIFKKIEKVGQNIRDGIVKAGPAVAVVGQAATI; not fully specified; FITC, myristoyl, C-terminal amide)” the “fluorescence intensity on cells” value (HEK293 cells) was “very weak”, the “fluorescence intensity on cells” value (erythrocytes) was “very weak” and the “FITC signal on the cells (CLSM)” value (K562/MDR cells [6]) was “stronger than the FITC-CM4 signal”. For the same compound, the “FITC signal on the cells (CLSM)” value (Jurkat cells [7]) was “stronger than the FITC-CM4 signal”.
